Screening results (PubChem)
Sampled rows, rich in hits. Any-hit rate of the full collection: about 1.9%.
VIM-2 inh – blocks Pseudomonas aeruginosa VIM-2 metallo-beta-lactamase; purified VIM-2, nitrocefin hydrolysis, epi-absorbance fluorescence; inhibition, % at 5.6 µM; 290,000 tested, 0.89% active; AID 1527;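 active = inhibition above the mean of all tested compounds plus 3 SD, cutoff set per screening run, cut at about 7.5% in these data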;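 note: red hydrolysis product quenches plate fluorescence so inhibitors raise well fluorescence; 0% = enzyme with DMSO and 100% = DMSO without enzyme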
HCV NS3 hel inh – inhibitors of Hepatitis C virus NS3 helicase. 290,000 tested, 0.56% active. AID 1800. inhibition, % at 10.9 µM. NS3 helicase DNA unwinding, Cy5 molecular beacon fluorescence;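 active = inhibition above the mean of all tested compounds plus 3 SD, set per campaign, cut at about 35% in these data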;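 note: 0% = DMSO wells and 100% = thioflavine S control wells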
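Assay system: hepatitis C virus NS3 helicase domain fragment enzyme. Also added: annealed dual-labelled DNA beacon duplex, ATP-started. Timing: 1 h reaction at 25 °C, ATP-initiated. Technique: Cy5 fluorescence at 0 and 60 min, beacon hairpin quenching. Evaluation: % inhibition of unwinding. Replication: one well per compound.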
DNA FID counter – displaces DNA intercalator in HCV helicase counter-screen; DNA fluorescent intercalator displacement, fluorescence; inhibition, % at 7.9 µM; 290,000 tested, 0.17% active; AID 1845; in the data active = inhibition above about 37%;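 note: 0% = vehicle and 100% = reference compound; higher means more ethidium bromide displaced from hairpin DNA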
IMP-1 inh – blocks Pseudomonas aeruginosa IMP-1 metallo-beta-lactamase. inhibition, % at 5.6 µM. purified IMP-1, nitrocefin hydrolysis, epi-absorbance fluorescence. AID 1556. 290,000 tested, 0.45% active;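 active = inhibition above the mean plus 3 SD of all compounds in the same screening run, cut at about 4.5% in these data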;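 note: 0% = IMP-1 with DMSO and 100% = DMSO wells lacking enzyme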
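Test system: recombinant IMP-1 enzyme, purified / Medium: HEPES buffer pH 7.1 with ZnSO4 and Brij 35 / Doses: single dose, 5.6 µM / Times: 25 °C, 15 min preincubation, 25 min reaction / Detection: Epi-absorbance via hydrolysed-nitrocefin quenching of white-plate fluorescence, 480/530 nm, EDTA stop / Evaluation: percent inhibition from optical density relative to buffer-blank wells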
* marks the source's active call; other numbers are inactive results.

SMILES	VIM-2 inh	HCV NS3 hel inh	DNA FID counter	IMP-1 inh
CCc1c(C)nc2ncnn2c1NCCc1ccc(OC)cc1	8.9*	2	-11	-4
CC1(C)Cc2c(c(N3CCOCC3)nc3sc4c(NN)ncnc4c23)CS1	0	8	-15	12*
Cc1cccc(C(=O)Oc2ccc3ccc(O)cc3c2)c1	-2	12	-8	-5
COc1ccc(CC(=O)NC2CCN(CC(=O)Nc3ccc4c(c3)OCCO4)CC2)cc1OC	-4	8	-3	12*
C=CCN(Cc1cc(OC)ccc1OC)C(=O)c1cc2ccc(OC)cc2[nH]1	-2	-2	-28	-5
Cn1c2ccccc2c2nnc(SCc3nnc(-c4ccccc4)o3)nc21	-2	2	3	-2
CCCOC(c1ccccc1)(c1ccccc1)C(Oc1nc(C)cc(C)n1)C(=O)O (configuration not stated)	0	16	-40	-1
COc1ccccc1Nc1cc(C(=O)N2CCc3ccccc3C2)c2ccccc2n1	-2	-5	-27	-4
Cc1cc(C)n2cc(CSc3nc4ccccc4s3)nc2n1	10*	14	-28	-1
CCCc1cnc(N2CCN(C(=O)c3ccccc3)CC2)nc1	0	2	-27	0
CCn1c2ccccc2c2nnc(SCc3ccccc3)nc21	-2	-5	-2	-2
Cc1nc2ccccc2c2oc(C(=O)N3CCCC(C)C3)cc12 (configuration not stated)	9.6*	1	-33	-1
O=c1[nH]c(/C=C/c2ccc3c(c2)OCO3)c([N+](=O)[O-])c(=O)[nH]1	-1	-3	-14	-2
FC(F)(F)c1cc(-c2cccs2)nc2cc(-c3ccccc3)nn12	-3	0	-3	-3
Cc1nc(N2CCN(C)CC2)c2cc(-c3ccccc3)sc2n1	5	-1	7	1
Cc1cccc(C)c1Nc1nnc(SCC(=O)NCc2cccs2)s1	0	-3	-25	-2
O=C(Nc1ccc(Nc2ccncc2)cc1)c1ccc([N+](=O)[O-])cc1	-3	-16	23	-1
CCC(C)(C)c1ccc(OCCCC[n+]2ccc(C)cc2)c(C(C)(C)CC)c1	-4	-69	46*	-4
CCc1cc(CNC(=O)c2ccc3nc(Cc4ccc(OC)c(OC)c4)oc3c2)on1	0	0	-36	1
Cc1[nH]c2ccccc2c1Cc1nnc(SCC(N)=O)o1	0	-2	2	9.6*
O=C(CN1C(=O)S/C(=C\c2ccccc2)C1=O)Nc1cc([N+](=O)[O-])ccc1O	0	16	43*	-2
N=c1c2c(-c3ccccc3)c(-c3ccccc3)n(Cc3ccccc3)c2ncn1CCO	0	-57	37*	-2
O=C(NC(=S)Nc1nc(-c2ccc([N+](=O)[O-])cc2)cs1)c1ccco1	-5	5	-2	62*
CCC(C)c1ccc(C2C3=C(Nc4nc(N)[nH]c(=O)c42)c2ccccc2C3=O)cc1 (configuration not stated)	-4	-53	96*	-2
COc1ccc(/C=N/NC(=O)c2nn(C)cc2Br)cc1CSCc1ccco1	2	11	-30	18*
SMILES	VIM-2 inh	HCV NS3 hel inh	DNA FID counter	IMP-1 inh
COc1ccc(OC)c2sc(N(CCN(C)C)C(=O)/C=C/c3cccs3)nc12	5	-17	44*	11*
CCn1c2ccc(F)cc2c2nc3ccccc3nc21	1	8	-1	-1
CN(C)C1(CN=Cc2cc(Cl)cc([N+](=O)[O-])c2O)CCCCC1	-4	33	-7	5.7*
CCCn1c(C(C)Nc2nc(-c3cccc(Br)c3)cs2)nc2ccccc21 (configuration not stated)	7.9*	-9	-15	-1
COC(=O)C1=C(C)N(c2ccc(OC)cc2)C(C)=C(C(=O)OC)C1c1ccccc1	-4	-9	-6	-2
COCC(=O)N1CCC(Oc2ccc(C(=O)N(C)C(C)c3ccon3)cc2)CC1 (configuration not stated)	-2	4	-9	3
CCOc1ccc2noc3c2c1C(=O)c1ccccc1-3	3	0	2	0
COc1ccc(OCc2n(CC(=O)OC3CC(C)CCC3C(C)C)c3ccccc3[n+]2C)cc1 (configuration not stated)	-4	-76	40*	-4
Oc1ccc(Cl)cc1C=Nc1ccccc1Br	-2	2	-5	-1
O=[N+]([O-])c1ccc(/C=C/c2ccc3ccccc3n2)cc1	0	1	-4	0
Cc1[nH]c2ccc(-c3n[nH]c(=S)n3-c3ccccc3)cc2c1C	2	29	-13	-2
Cc1cc(N2CCN(C)CC2)nc2ccc(NC(=S)NCCCN3CCc4ccccc4C3)cc12	1	-32	41*	0
COC(=O)CSc1nc2sc3c(c2c(=O)n1-c1ccc(OC)cc1)CCN(C)C3	2	-9	-4	5.8*
O=C(O)CN1CCN(Cc2ccccc2F)C1=O	1	0	2	-2
CCOC(=O)c1c(NC(=O)CSc2nnnn2-c2ccccc2)sc2c1CC(C)(C)NC2(C)C	1	-51	41*	0
COc1ccccc1C1CC(c2ccccc2)=NN1C(=S)Nc1ccccc1 (configuration not stated)	-1	-2	-8	-2
C(=N\Nc1ncnc2sc3c(c12)CCC3)/c1cccs1	2	-54	-11	-1
CC(NC(=O)Cc1ccc(-c2ccccc2)cc1)c1ccccc1 (configuration not stated)	0	-3	-19	5.0*
CN(C)CC(O)CN1C(=O)NC(C)(C)C1=O (configuration not stated)	-2	0	1	0
CCNC1=C(Cl)C(=O)c2ccccc2C1=O	-1	0	3	-2
CC1(C)Oc2ccc3ccc(=O)oc3c2/C(=C/NNC(N)=O)C1=O	1	9	-7	-3
CC1C=CC(C)C(C(=O)O)C1C(=O)O (configuration not stated)	-2	22	-7	23*
COCCNc1c2c(nc3c(-c4ccccc4)c(C)nn13)CCC2	6	-3	-13	-3
Cc1cc(OCc2cc(C(=O)N(C)C(C)c3ccccn3)no2)cc(C)c1Cl (configuration not stated)	-4	-11	-50	-4
CCCS(=O)(=O)N1CCCC(C(=O)NCCCN2CCN(c3ccc(F)cc3)CC2)C1 (configuration not stated)	-1	-5	7	5.4*
SMILES	VIM-2 inh	HCV NS3 hel inh	DNA FID counter	IMP-1 inh
CNC(=O)/C(C#N)=C/c1c(N2CCCCCC2)nc2ccccn2c1=O	8.1*	1	-4	-2
O=C(Nc1ccc(Nc2ccncc2)cc1)c1ccc(Nc2ccnc3ccc([N+](=O)[O-])cc23)cc1[N+](=O)[O-]	2	-30	32	9.1*
COc1ccc(-c2cc(=O)oc3c(C)c(OCC(=O)Nc4cccnc4)ccc23)cc1	0	-9	-14	6.7*
CC1CN(CCCCOc2ccc(C(C)C)cc2)CC(C)O1 (configuration not stated)	-3	4	5	1
COc1cc(/C=C/C(=O)CC(=O)/C=C/c2ccc(O)c(OC)c2)ccc1O	-1	29	-13	18*
COc1ccc(C2/C(=C(/O)c3ccc(C)cc3)C(=O)C(=O)N2c2ccccn2)cc1OC (configuration not stated)	-1	14	-19	-2
COc1ccc(NC(=O)C(=O)N2N=C3CCCCC3C2(O)C(F)(F)F)cc1 (configuration not stated)	-5	1	-5	-4
